Data as given in ChEMBL document CHEMBL3627671, “Novel derivatives of nitro-substituted salicylic acids: Synthesis, antimicrobial activity and cytotoxicity” (Bioorg Med Chem, 2015).
pIC50: −log10 of the molar value. In brackets after ≈: the same amount, converted by molar mass.

Experiments:
Candida tropicalis [1] = assay: Antifungal activity against Candida tropicalis 156 after 24 hrs by microdilution broth method; format: functional; details: Candida tropicalis, 156, 24 h
Method in brief: (§1)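 CLSI M27-A3 broth microdilution in RPMI 1640 with glutamine, buffered to pH 7.0 with MOPS; DMSO diluent. Yeast inoculum 5 × 10^3 ± 0.2 CFU/mL. Moulds grown on Sabouraud agar 3–10 days before spore harvest, final inoculum 0.5-5 × 10^4 CFU/mL, checked in a Bürker chamber. Incubated dark, humid, 35 °C, read at 24 and 48 h visually and at 540 nm. MIC taken as ≥80% (yeasts) or ≥50% (filamentous) growth reduction versus control.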

Lichtheimia corymbifera [2] = assay: Antifungal activity against Absidia corymbifera 272 after 24 hrs by microdilution broth method; format: functional; details: Lichtheimia corymbifera, 272, 24 h; method in brief: as §1
Mycobacterium avium [3] = assay: Antimycobacterial activity against Mycobacterium avium 330/80 after 21 days; format: functional; details: 330/80, 504 h
[4] = test system: Mycobacterium tuberculosis; assay: Antimycobacterial activity against Mycobacterium tuberculosis H37Rv 331/88 after 21 days; format: functional; details: H37Rv 331/88, 504 h
Mycobacterium kansasii [5] = assay: Antimycobacterial activity against Mycobacterium kansasii 6509/96 after 7 days; format: functional; details: 6509/96, 168 h
Method in brief: (§2)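 Šula's semisynthetic medium micromethod at 37 °C, read after 7, 14 and 21 days. The 1.0 McFarland suspension was diluted 10^-4. MIC determined. 6509/96 is a clinical isolate.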

Klebsiella pneumoniae [6] = assay: Antibacterial activity against Klebsiella pneumoniae D 11750/08 after 48 hrs by microdilution broth method; format: functional; details: D 11750/08, 48 h
Method in brief: (§3)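 Mueller-Hinton broth microdilution (modified M07-A07), pH 7.4 (±0.2). Compounds dissolved in DMSO, tested at final 500 to 0.49 µmol/L. Inoculum in sterile water matched to 0.5 McFarland. Incubated in the dark, humid atmosphere, 35 °C, read at 24 and 48 h visually and at 540 nm. MIC taken as ≥95% growth reduction (IC95) versus control.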

[7] = Selectivity index, ratio of CI50 for human HepG2 cells to MIC100 for Mycobacterium tuberculosis H37Rv 331/88
Mycobacterium kansasii [8] = assay: Antimycobacterial activity against Mycobacterium kansasii 6509/96 after 14 days; format: functional; details: 6509/96, 336 h; method in brief: as §2
Pseudomonas aeruginosa [9] = assay: Antibacterial activity against Pseudomonas aeruginosa CCM 1961 after 48 hrs by microdilution broth method; format: functional; details: CCM 1961, 48 h; method in brief: as §3
[10] = test system: Trichophyton mentagrophytes; assay: Antifungal activity against Trichophyton mentagrophytes 445 after 24 hrs by microdilution broth method; format: functional; details: Trichophyton mentagrophytes, 445, 24 h
Mycobacterium kansasii [11] = assay: Antimycobacterial activity against Mycobacterium kansasii 235/80 after 21 days; format: functional; details: 235/80, 504 h; method in brief: as §2
Mycobacterium kansasii [12] = assay: Antimycobacterial activity against Mycobacterium kansasii 235/80 after 7 days; format: functional; details: 235/80, 168 h; method in brief: as §2
Staphylococcus aureus [13] = assay: Antibacterial activity against Staphylococcus aureus CCM 4516/08 after 24 hrs by microdilution broth method; format: functional; details: CCM 4516/08, 24 h
HepG2 = assay: Cytotoxicity against human HepG2 cells after 24 hrs […]; format: cell-based; details: HepG2, 24 h
Staphylococcus aureus [14] = assay: Antibacterial activity against methicillin-resistant Staphylococcus aureus H 5996/08 after 48 hrs by microdilution broth method; format: functional; details: H 5996/08, 48 h
Enterococcus sp. [15] = assay: Antibacterial activity against Enterococcus sp. J 14365/08 after 48 hrs by microdilution broth method; format: functional; details: J 14365/08, 48 h; method in brief: as §3
[16] = test system: Mycobacterium tuberculosis; assay: Antimycobacterial activity against Mycobacterium tuberculosis H37Rv 331/88 after 14 days; format: functional; details: H37Rv 331/88, 336 h
Aspergillus fumigatus [17] = assay: Antifungal activity against Aspergillus fumigatus 231 after 24 hrs by microdilution broth method; format: functional; details: Aspergillus fumigatus, 231, 24 h; method in brief: as §1
Nakaseomyces glabratus [18] = assay: Antifungal activity against Candida glabrata 20/I after 48 hrs by microdilution broth method; format: functional; method in brief: as §1
Mycobacterium avium [19] = assay: Antimycobacterial activity against Mycobacterium avium 330/80 after 14 days; format: functional; details: 330/80, 336 h
Candida albicans [20] = assay: Antifungal activity against Candida albicans ATCC 44859 after 24 hrs by microdilution broth method; format: functional; details: ATCC 44859, 24 h; method in brief: as §1
Enterococcus sp. [21] = assay: Antibacterial activity against Enterococcus sp. J 14365/08 after 24 hrs by microdilution broth method; format: functional; details: J 14365/08, 24 h; method in brief: as §3
Klebsiella pneumoniae [22] = assay: Antibacterial activity against ESBL-positive Klebsiella pneumoniae J 14368/08 after 48 hrs by microdilution broth method; format: functional; details: J 14368/08, 48 h; method in brief: as §3
Escherichia coli [23] = assay: Antibacterial activity against Escherichia coli CCM4517 after 48 hrs by microdilution broth method; format: functional; details: CCM4517, 48 h; method in brief: as §3
Escherichia coli [24] = assay: Antibacterial activity against Escherichia coli CCM4517 after 24 hrs by microdilution broth method; format: functional; details: CCM4517, 24 h; method in brief: as §3
Pichia kudriavzevii [25] = assay: Antifungal activity against Candida krusei E28 after 24 hrs by microdilution broth method; format: functional; details: E28, 24 h; method in brief: as §1
Mycobacterium kansasii [26] = assay: Antimycobacterial activity against Mycobacterium kansasii 235/80 after 14 days; format: functional; details: 235/80, 336 h; method in brief: as §2
Lichtheimia corymbifera [27] = assay: Antifungal activity against Absidia corymbifera 272 after 48 hrs by microdilution broth method; format: functional; details: Lichtheimia corymbifera, 272, 48 h; method in brief: as §1
Mycobacterium kansasii [28] = assay: Antimycobacterial activity against Mycobacterium kansasii 6509/96 after 21 days; format: functional; details: 6509/96, 504 h; method in brief: as §2
Staphylococcus aureus [29] = assay: Antibacterial activity against methicillin-resistant Staphylococcus aureus H 5996/08 after 24 hrs by microdilution broth method; format: functional; details: H 5996/08, 24 h
Candida tropicalis [30] = assay: Antifungal activity against Candida tropicalis 156 after 48 hrs by microdilution broth method; format: functional; details: Candida tropicalis, 156, 48 h; method in brief: as §1
[31] = test system: Trichophyton mentagrophytes; assay: Antifungal activity against Trichophyton mentagrophytes 445 after 48 hrs by microdilution broth method; format: functional; details: Trichophyton mentagrophytes, 445, 48 h
Klebsiella pneumoniae [32] = assay: Antibacterial activity against Klebsiella pneumoniae D 11750/08 after 24 hrs by microdilution broth method; format: functional; details: D 11750/08, 24 h; method in brief: as §3
Trichosporon asahii [33] = assay: Antifungal activity against Trichosporon asahii 1188 after 48 hrs by microdilution broth method; format: functional; details: Trichosporon asahii, 1188, 48 h; method in brief: as §1
Pseudomonas aeruginosa [34] = assay: Antibacterial activity against Pseudomonas aeruginosa CCM 1961 after 24 hrs by microdilution broth method; format: functional; details: CCM 1961, 24 h; method in brief: as §3
Trichosporon asahii [35] = assay: Antifungal activity against Trichosporon asahii 1188 after 24 hrs by microdilution broth method; format: functional; details: Trichosporon asahii, 1188, 24 h; method in brief: as §1
Klebsiella pneumoniae [36] = assay: Antibacterial activity against ESBL-positive Klebsiella pneumoniae J 14368/08 after 24 hrs by microdilution broth method; format: functional; details: J 14368/08, 24 h; method in brief: as §3
Staphylococcus aureus [37] = assay: Antibacterial activity against Staphylococcus aureus CCM 4516/08 after 48 hrs by microdilution broth method; format: functional; details: CCM 4516/08, 48 h
Candida albicans [38] = assay: Antifungal activity against Candida albicans ATCC 44859 after 48 hrs by microdilution broth method; format: functional; details: ATCC 44859, 48 h; method in brief: as §1
Aspergillus fumigatus [39] = assay: Antifungal activity against Aspergillus fumigatus 231 after 48 hrs by microdilution broth method; format: functional; details: Aspergillus fumigatus, 231, 48 h; method in brief: as §1
[40] = test system: Staphylococcus epidermidis; assay: Antibacterial activity against Staphylococcus epidermidis H 6966/08 after 48 hrs by microdilution broth method; format: functional; details: H 6966/08, 48 h; method in brief: as §3
[41] = test system: Staphylococcus epidermidis; assay: Antibacterial activity against Staphylococcus epidermidis H 6966/08 after 24 hrs by microdilution broth method; format: functional; details: H 6966/08, 24 h; method in brief: as §3
Nakaseomyces glabratus [42] = assay: Antifungal activity against Candida glabrata 20/I after 24 hrs by microdilution broth method; format: functional; method in brief: as §1
Pichia kudriavzevii [43] = assay: Antifungal activity against Candida krusei E28 after 48 hrs by microdilution broth method; format: functional; details: E28, 48 h; method in brief: as §1

With O=C(Nc1ccc(C(F)(F)F)cc1)c1cc([N+](=O)[O-])ccc1O the MIC (Candida tropicalis [1]) was over 500 µM, the MIC (Lichtheimia corymbifera [2]) was 500 µM (≈ 163 µg/mL) and the MIC (Mycobacterium avium [3]) was 62.5 µM (≈ 20.4 µg/mL). It also gave an MIC [4] of 8 µM (≈ 2.61 µg/mL), an MIC (Mycobacterium kansasii [5]) of 16 µM (≈ 5.22 µg/mL) and an MIC (Klebsiella pneumoniae [6]) of over 500 µM. The “Selectivity Index” value [7] was 0.438, the MIC (Mycobacterium kansasii [8]) was 32 µM (≈ 10.4 µg/mL) and the MIC (Pseudomonas aeruginosa [9]) was over 500 µM. It also gave an MIC [10] of 500 µM (≈ 163 µg/mL), an MIC (Mycobacterium kansasii [11]) of 32 µM (≈ 10.4 µg/mL) and an MIC (Mycobacterium kansasii [12]) of 8 µM (≈ 2.61 µg/mL). It also gave an MIC (Staphylococcus aureus [13]) of 31.2 µM (≈ 10.2 µg/mL), a pIC50 (HepG2) of 5.46 and an MIC (Staphylococcus aureus [14]) of 31.2 µM (≈ 10.2 µg/mL). For the same molecule, the MIC (Enterococcus sp. [15]) was over 500 µM, the MIC [16] was 8 µM (≈ 2.61 µg/mL) and the MIC (Aspergillus fumigatus [17]) was 500 µM (≈ 163 µg/mL). The MIC (Nakaseomyces glabratus [18]) was over 500 µM, the MIC (Mycobacterium avium [19]) was 62.5 µM (≈ 20.4 µg/mL) and the MIC (Candida albicans [20]) was over 500 µM. The MIC (Enterococcus sp. [21]) was over 500 µM, the MIC (Klebsiella pneumoniae [22]) was over 500 µM and the MIC (Escherichia coli [23]) was over 500 µM. The MIC (Escherichia coli [24]) was over 500 µM, the MIC (Pichia kudriavzevii [25]) was over 500 µM and the MIC (Mycobacterium kansasii [26]) was 16 µM (≈ 5.22 µg/mL). For the same molecule, the MIC (Lichtheimia corymbifera [27]) was 500 µM (≈ 163 µg/mL), the MIC (Mycobacterium kansasii [28]) was 32 µM (≈ 10.4 µg/mL) and the MIC (Staphylococcus aureus [29]) was 31.2 µM (≈ 10.2 µg/mL). For the same molecule, the MIC (Candida tropicalis [30]) was over 500 µM, the MIC [31] was 500 µM (≈ 163 µg/mL) and the MIC (Klebsiella pneumoniae [32]) was over 500 µM. For the same molecule, the MIC (Trichosporon asahii [33]) was 500 µM (≈ 163 µg/mL), the MIC (Pseudomonas aeruginosa [34]) was over 500 µM and the MIC (Trichosporon asahii [35]) was 500 µM (≈ 163 µg/mL). It also gave an MIC (Klebsiella pneumoniae [36]) of over 500 µM, an MIC (Staphylococcus aureus [37]) of 31.2 µM (≈ 10.2 µg/mL) and an MIC (Candida albicans [38]) of over 500 µM. It also gave an MIC (Aspergillus fumigatus [39]) of 500 µM (≈ 163 µg/mL), an MIC [40] of 15.6 µM (≈ 5.1 µg/mL) and an MIC [41] of 15.6 µM (≈ 5.1 µg/mL). For the same molecule, the MIC (Nakaseomyces glabratus [42]) was over 500 µM and the MIC (Pichia kudriavzevii [43]) was over 500 µM.
